Test results as given in ChEMBL document CHEMBL1255370, “Activity of pradofloxacin against Porphyromonas and Prevotella spp. Implicated in periodontal disease in dogs: susceptibility test data from a European multicenter study” (2008).
Values after ≈ are worked out from the molar mass of the structure shown.

How the values were obtained:
Porphyromonas = experiment: Antimicrobial activity against Porphyromonas isolated from canine periodontal pockets after 48 hrs by agar dilution method; format: functional
Procedure, shortened: (§1)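 Isolates came from canine periodontal pockets (2004–2006, six countries; dogs without antimicrobials for ≥4 weeks), cultured anaerobically at 35 ± 1°C and identified by Biolog. MICs were found by CLSI M11-A6 agar dilution on brucella blood agar with hemin and vitamin K, using a multipoint inoculator under strict anaerobiosis for up to 48 h. QC strains were B. fragilis ATCC 25285 and E. lentum ATCC 43055.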

[1] = test system: Bacteroides heparinolyticus; experiment: Antimicrobial activity against Bacteroides heparinolyticus isolated from canine periodontal pockets after 48 hrs by agar dilution method; format: functional; settings: Prevotella heparinolytica; procedure, shortened: as §1
Prevotella intermedia = experiment: Antimicrobial activity against Prevotella intermedia isolated from canine periodontal pockets after 48 hrs by agar dilution method; format: functional; procedure, shortened: as §1
Prevotella corporis = experiment: Antimicrobial activity against Prevotella corporis isolated from canine periodontal pockets after 48 hrs by agar dilution method; format: functional; procedure, shortened: as §1
Hoylesella oralis = experiment: Antimicrobial activity against Prevotella oralis isolated from canine periodontal pockets after 48 hrs by agar dilution method; format: functional; procedure, shortened: as §1
Prevotella disiens = experiment: Antimicrobial activity against Prevotella disiens isolated from canine periodontal pockets after 48 hrs by agar dilution method; format: functional; procedure, shortened: as §1
Porphyromonas macacae [2] = experiment: Antimicrobial activity against Porphyromonas salivosa isolated from canine periodontal pockets after 48 hrs by agar dilution method; format: functional; procedure, shortened: as §1
Porphyromonas gingivalis = experiment: Antimicrobial activity against Porphyromonas gingivalis isolated from canine periodontal pockets after 48 hrs by agar dilution method
Prevotella sp. = experiment: Antimicrobial activity against Prevotella sp. isolated from canine periodontal pockets after 48 hrs by agar dilution method; format: functional; procedure, shortened: as §1
[3] = test system: Bacteroides zoogleoformans; experiment: Antimicrobial activity against Bacteroides zoogleoformans isolated from canine periodontal pockets after 48 hrs by agar dilution method; format: functional; procedure, shortened: as §1
Prevotella oulorum = experiment: Antimicrobial activity against Prevotella oulorum isolated from canine periodontal pockets after 48 hrs by agar dilution method; format: functional; settings: Segatella oulorum; procedure, shortened: as §1
Prevotella buccae = experiment: Antimicrobial activity against Prevotella buccae isolated from canine periodontal pockets after 48 hrs by agar dilution method; format: functional; settings: Segatella buccae; procedure, shortened: as §1
[4] = test system: Porphyromonas asaccharolytica; experiment: Antimicrobial activity against Porphyromonas asaccharolyticus isolated from canine periodontal pockets after 48 hrs by agar dilution method; format: functional; procedure, shortened: as §1
Prevotella nigrescens = experiment: Antimicrobial activity against Prevotella nigrescens isolated from canine periodontal pockets after 48 hrs by agar dilution method; format: functional; procedure, shortened: as §1
Prevotella oris = experiment: Antimicrobial activity against Prevotella oris isolated from canine periodontal pockets after 48 hrs by agar dilution method; format: functional; settings: Segatella oris; procedure, shortened: as §1
Hoylesella loescheii = experiment: Antimicrobial activity against Prevotella loescheii isolated from canine periodontal pockets after 48 hrs by agar dilution method; format: functional; procedure, shortened: as §1
Prevotella denticola = experiment: Antimicrobial activity against Prevotella denticola isolated from canine periodontal pockets after 48 hrs by agar dilution method; format: functional; procedure, shortened: as §1
Porphyromonas levii = experiment: Antimicrobial activity against Porphyromonas levii isolated from canine periodontal pockets after 48 hrs by agar dilution method; format: functional; procedure, shortened: as §1
[5] = test system: Porphyromonas circumdentaria; experiment: Antimicrobial activity against Porphyromonas circumdentaria isolated from canine periodontal pockets after 48 hrs by agar dilution method; format: functional; procedure, shortened: as §1
Porphyromonas macacae [6] = experiment: Antimicrobial activity against Porphyromonas macacae isolated from canine periodontal pockets after 48 hrs by agar dilution method; format: functional; procedure, shortened: as §1

SMILES | MIC50 [1] [µg/mL] | MIC90 [1] [µg/mL] | MIC50 (Prevotella intermedia) [µg/mL] | MIC50 (Prevotella corporis) [µg/mL] | MIC90 (Prevotella corporis) [µg/mL] | MIC50 (Hoylesella oralis) [µg/mL] | MIC50 (Prevotella disiens) [µg/mL] | MIC50 (Porphyromonas macacae [2]) [µg/mL] | MIC90 (Porphyromonas macacae [2]) [µg/mL] | MIC50 (Porphyromonas gingivalis) [µg/mL] | MIC90 (Porphyromonas gingivalis) [µg/mL] | MIC50 (Prevotella sp.) [µg/mL] | MIC90 (Prevotella sp.) [µg/mL] | MIC [3] [µg/mL] | MIC (Prevotella oulorum) [µg/mL] | MIC (Prevotella buccae) [µg/mL] | MIC50 [4] [µg/mL] | MIC90 [4] [µg/mL] | MIC50 (Prevotella nigrescens) [µg/mL] | MIC90 (Prevotella nigrescens) [µg/mL] | also measured
NC1CCN(c2c(F)cc3c(=O)c(C(=O)O)cn(C4CC4)c3c2Cl)C1 (configuration not stated) [CLINAFLOXACIN] |  |  |  |  |  |  |  |  |  |  |  |  |  |  |  |  |  |  |  |  | MIC90 (Porphyromonas): 0.125 µg/mL (≈ 0.342 µM)
Cc1ncc([N+](=O)[O-])n1CCO [METRONIDAZOLE] | 0.25 (≈ 1.46 µM) | 0.5 (≈ 2.92 µM) | ≤ 0.016 | 0.062 (≈ 0.362 µM) | 0.25 (≈ 1.46 µM) | 0.25 (≈ 1.46 µM) | 0.062 (≈ 0.362 µM) | 0.25 (≈ 1.46 µM) | 0.5 (≈ 2.92 µM) | 0.062 (≈ 0.362 µM) | 0.25 (≈ 1.46 µM) | 0.25 (≈ 1.46 µM) | 0.5 (≈ 2.92 µM) | 0.125 (≈ 0.73 µM) | 0.25 (≈ 1.46 µM) | 0.5 (≈ 2.92 µM) | 0.031 (≈ 0.181 µM) | 0.125 (≈ 0.73 µM) | 0.125 (≈ 0.73 µM) | 0.5 (≈ 2.92 µM) | MIC (Prevotella intermedia): ≤ 0.016 µg/mL; MIC50 (Prevotella oris): 0.5 µg/mL (≈ 2.92 µM); MIC (Hoylesella loescheii): 0.062 µg/mL (≈ 0.362 µM); MIC50 (Prevotella denticola): 0.125 µg/mL (≈ 0.73 µM); MIC50 (Porphyromonas levii): 0.062 µg/mL (≈ 0.362 µM); MIC90 (Porphyromonas levii): 0.125 µg/mL (≈ 0.73 µM); MIC50 [5]: 0.125 µg/mL (≈ 0.73 µM); MIC90 [5]: 0.25 µg/mL (≈ 1.46 µM); MIC50 (Porphyromonas macacae [6]): 0.125 µg/mL (≈ 0.73 µM); MIC90 (Porphyromonas macacae [6]): 0.25 µg/mL (≈ 1.46 µM)
N#Cc1c(N2C[C@@H]3CCCN[C@@H]3C2)c(F)cc2c(=O)c(C(=O)O)cn(C3CC3)c12 [PRADOFLOXACIN] | 0.062 (≈ 0.156 µM) | 0.25 (≈ 0.631 µM) | 0.031 (≈ 0.0782 µM) | 0.062 (≈ 0.156 µM) | 0.125 (≈ 0.315 µM) | 0.062 (≈ 0.156 µM) | 0.062 (≈ 0.156 µM) | 0.125 (≈ 0.315 µM) | 0.125 (≈ 0.315 µM) | 0.031 (≈ 0.0782 µM) | 0.125 (≈ 0.315 µM) | 0.062 (≈ 0.156 µM) | 0.25 (≈ 0.631 µM) | 0.125 (≈ 0.315 µM) | 0.031 (≈ 0.0782 µM) | 0.25 (≈ 0.631 µM) | 0.062 (≈ 0.156 µM) | 0.062 (≈ 0.156 µM) | 0.062 (≈ 0.156 µM) | 0.25 (≈ 0.631 µM) | MIC (Hoylesella oralis): 0.062 µg/mL (≈ 0.156 µM); MIC50 (Prevotella oris): 0.062 µg/mL (≈ 0.156 µM); MIC (Hoylesella loescheii): 0.062 µg/mL (≈ 0.156 µM); MIC (Prevotella denticola): 0.062 µg/mL (≈ 0.156 µM); MIC50 (Prevotella denticola): 0.062 µg/mL (≈ 0.156 µM); MIC50 (Porphyromonas levii): 0.062 µg/mL (≈ 0.156 µM); MIC90 (Porphyromonas levii): 0.125 µg/mL (≈ 0.315 µM); MIC50 [5]: 0.062 µg/mL (≈ 0.156 µM); MIC90 [5]: 0.25 µg/mL (≈ 0.631 µM); MIC50 (Porphyromonas macacae [6]): 0.062 µg/mL (≈ 0.156 µM); MIC90 (Porphyromonas macacae [6]): 0.125 µg/mL (≈ 0.315 µM)
